Experimental data as given in ChEMBL document CHEMBL1933048, “Inhibition of the pore-forming protein perforin by a series of aryl-substituted isobenzofuran-1(3H)-ones” (Bioorg Med Chem, 2012).
The source made the active and inactive calls. No cut-off for these calls is given here.

Columns and labels:
Format in all cases: cell-based
[1] = Cytotoxicity against human KHYG-1 NK cells assessed as cell viability at 20 uM after 18 to 24 hrs by trypan blue assay; conditions: read-out: Activity
In short: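 KHYG-1 NK cells were suspended at 4 × 10⁵ cells/mL in RPMI + 0.1% BSA and treated with compound at rt for 20 min. Instead of target cells, RPMI + 0.1% BSA was added, followed by 4 h at 37 °C. Cells were washed ×3 and kept in complete medium for 18–24 h at 37 °C. Trypan blue viable/total counts gave % viability vs a DMSO control. Values are the mean of ≥3 determinations.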

[2] = target: T1, Perforin-1 (Homo sapiens) (UniProt P14222); experiment: Inhibition of perforin released from human KHYG-1 NK cells assessed as inhibition of perforin-mediated lysis of human K562 cells at 20 uM by [51Cr] release assay in absence of serum
T1 sequence (whole entry): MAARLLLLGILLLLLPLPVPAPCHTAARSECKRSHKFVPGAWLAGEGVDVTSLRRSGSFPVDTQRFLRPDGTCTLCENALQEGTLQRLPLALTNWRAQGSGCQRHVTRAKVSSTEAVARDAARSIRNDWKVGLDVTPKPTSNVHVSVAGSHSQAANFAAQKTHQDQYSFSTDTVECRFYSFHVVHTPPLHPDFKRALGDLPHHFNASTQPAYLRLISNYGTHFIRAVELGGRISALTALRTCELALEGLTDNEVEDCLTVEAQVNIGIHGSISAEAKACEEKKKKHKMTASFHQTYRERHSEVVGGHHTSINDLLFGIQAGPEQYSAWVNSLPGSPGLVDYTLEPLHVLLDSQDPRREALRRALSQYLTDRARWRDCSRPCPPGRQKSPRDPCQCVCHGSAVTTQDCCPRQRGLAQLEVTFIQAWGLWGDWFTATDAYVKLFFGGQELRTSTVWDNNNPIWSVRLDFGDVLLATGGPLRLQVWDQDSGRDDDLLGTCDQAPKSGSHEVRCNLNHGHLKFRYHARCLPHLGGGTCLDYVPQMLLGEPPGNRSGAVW
In short: (§1)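 KHYG-1 cells (4 × 10⁵/mL, RPMI + 0.1% BSA) received either BSA medium or 10% mouse serum final, then compound at 20 µM for 20 min at rt. K562 cells labelled with 75 µCi ⁵¹Cr (90 min, 37 °C) and washed were added at E:T 2:1 for 4 h at 37 °C. ⁵¹Cr release was gamma-counted. Specific lysis used spontaneous/maximum release, and inhibition was taken vs untreated control. Triplicate wells; ≥3 determinations.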

[3] = target: T1, Perforin-1 (Homo sapiens); experiment: Inhibition of perforin released from human KHYG-1 NK cells assessed as inhibition of perforin-mediated lysis of human K562 cells at 20 uM by [51Cr] release assay in presence of 10% mouse serum; in short: as §1
[4] = target: Pneumolysin (Streptococcus pneumoniae serotype 4 (strain ATCC BAA-334 / TIGR4)) (UniProt P0C2J9); experiment: Inhibition of Streptococcus pneumoniae pneumolysin-mediated lysis of Jurkat cells assessed as [51Cr] release at 20 uM […] for 30 mins followed by incubation with [51Cr]-labeled Jurkat cells by gamma counting
Sequence of Pneumolysin (Streptococcus pneumoniae serotype 4 (strain ATCC BAA-334 / TIGR4)) (P0C2J9 whole entry): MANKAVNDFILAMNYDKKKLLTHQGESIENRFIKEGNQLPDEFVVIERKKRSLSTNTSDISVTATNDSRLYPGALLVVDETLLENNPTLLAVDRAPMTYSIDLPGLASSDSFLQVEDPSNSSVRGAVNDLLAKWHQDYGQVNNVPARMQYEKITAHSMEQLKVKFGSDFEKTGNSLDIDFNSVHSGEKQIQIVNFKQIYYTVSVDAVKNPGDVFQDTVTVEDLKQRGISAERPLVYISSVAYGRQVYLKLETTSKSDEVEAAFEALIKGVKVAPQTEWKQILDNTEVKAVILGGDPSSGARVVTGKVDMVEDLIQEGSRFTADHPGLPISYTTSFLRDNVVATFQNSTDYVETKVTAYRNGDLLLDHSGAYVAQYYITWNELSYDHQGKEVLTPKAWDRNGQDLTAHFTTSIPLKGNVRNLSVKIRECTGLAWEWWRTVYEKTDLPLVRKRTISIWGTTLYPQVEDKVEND
In short: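 Single 20 µM concentration, preincubated 30 min with pneumolysin in place of perforin, with DMSO as negative control. Jurkat cells were labelled 1 h with 100 µCi ⁵¹Cr, washed three times, and resuspended at 1 × 10⁵ cells/mL in RPMI with 0.1% BSA. Labelled cells were then added for 4 h at 37 °C, and supernatant radioactivity was gamma-counted.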

[5] = target: T1, Perforin-1 (Homo sapiens); experiment: Inhibition of recombinant perforin-mediated lysis of Jurkat cells assessed as [51Cr] release at 20 uM preincubated with perforin for 30 mins followed by incubation with [51Cr]-labeled Jurkat cells by gamma counting
In short: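 Compound at 20 µM was preincubated with recombinant perforin for 30 min, with DMSO as negative control. Jurkat cells were labelled with 100 µCi ⁵¹Cr for 1 h, washed ×3 and used at 1 × 10⁵/mL in RPMI + 0.1% BSA. They were added and incubated for 4 h at 37 °C. Supernatant radioactivity was measured by gamma counting. Triplicate points.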

| SMILES | viability at 20 µM [1] | inhibition [2] | inhibition [3] | inhibition [4] | inhibition [5] |
| --- | --- | --- | --- | --- | --- |
| O=C1NC(=S)N/C1=C/c1ccc(-c2ccc3c(c2)COC3=O)cn1 | 92% | 37% | 20% |  |  |
| O=C1NC(=S)N/C1=C/c1ccc(-c2ccc3c(c2)COC3=O)cc1 | 59% | 28% | 30% |  |  |
| O=C1NC(=S)N/C1=C/c1cc2ccc(-c3ccc4c(c3)COC4=O)cc2[nH]1 | 10% | 100% | 100% |  |  |
| O=C1NC(=S)N/C1=C/c1cc(-c2ccc3c(c2)COC3=O)ns1 | 57% | 45% | 26% |  |  |
| O=C1NC(=S)N/C1=C/c1cc2cc(-c3ccc4c(c3)COC4=O)ccc2[nH]1 | 23.2% | 91% | 83% |  |  |
| O=C1NC(=S)N/C1=C/c1csc(-c2ccc3c(c2)COC3=O)n1 | 25% | 11% | 2% |  |  |
| O=C1NC(=S)N/C1=C/c1cc(-c2ccc3c(c2)COC3=O)cs1 | 55% | 49% | 42% |  |  |
| O=C1NC(=S)N/C1=C/c1cc(-c2ccc3c(c2)COC3=O)no1 | 63% | 41% | 23% |  |  |
| O=C1NC(=S)N/C1=C/c1cc2cc(-c3ccc4c(c3)COC4=O)ccc2o1 | 29.9% | 61% | 35% |  |  |
| O=C1NC(=O)/C(=C\c2ccc(-c3ccc4c(c3)COC4=O)s2)N1 | 91.5% | 54% | 64% |  |  |
| O=C1NC(=S)NC(=O)C1=Cc1ccc(-c2ccc3c(c2)COC3=O)s1 | 38% | 91% | 73% |  |  |
| O=C1NC(=S)N/C1=C/c1cc2ccc(-c3ccc4c(c3)COC4=O)cc2s1 | 19.7% | 46% | 25% |  |  |
| O=C1NC(=S)N/C1=C/c1ccc2cc(-c3ccc4c(c3)COC4=O)ccc2n1 | 48.5% | 60% | 35% |  |  |
| O=C1NC(=S)N/C1=C/c1cnc(-c2ccc3c(c2)COC3=O)s1 | 68% | 45% | 27% |  |  |
| O=C1NC(=O)/C(=C\c2ccc(-c3ccc4c(c3)COC4=O)s2)S1 | 19% | 36% | 12% |  |  |
| O=C1NC(=S)N/C1=C/c1ccc(-c2ccc3c(c2)COC3=O)o1 | 66% | 74% | 23% | inactive | Active |
| O=C1NC(=S)N/C1=C/c1ccc2ccc(-c3ccc4c(c3)COC4=O)cc2n1 | 59% | 52% | 38% |  |  |
| O=C1NC(=S)N/C1=C/c1ccc(-c2ccc3c(c2)COC3=O)s1 | 88% | 53% | 38.9% |  |  |
| O=C1NC(=O)C(=Cc2ccc(-c3ccc4c(c3)COC4=O)s2)C(=O)N1 | 77.6% | 52% | 10% |  |  |
| Cc1cc2c(c(=S)[nH]1)C(=O)OC2=Cc1csc2ccccc12 | 77% | 41% | 10.3% |  |  |
| O=C1NC(=S)N/C1=C/c1cc2cc(-c3ccc4c(c3)COC4=O)ccc2s1 | 27% | 51% | 17% |  |  |
| O=C1NC(=S)N/C1=C/c1nc(-c2ccc3c(c2)COC3=O)cs1 | 91% | 30% | 13% |  |  |
